PLC-beta3 inh = human PLC-beta3 inhibitors, primary screen, biochemical, fluorescence. 1-phosphatidylinositol 4,5-bisphosphate phosphodiesterase beta-3 (Homo sapiens), Q01970. Purified PLC-beta3, fluorogenic substrate. inhibition, % at 12.2 µM. 370,000 compounds, 0.18% hits;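 also: 0% = median of compound wells on plate and 100% = full blocker control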
DAGLB inh = DAGLB lipase inhibitors, primary screen, biochemical, fluorescence, HTS. Diacylglycerol lipase-beta (Homo sapiens), Q8NCG7. 340,000 compounds, 0.059% hits. AID 504411, 2011. inhibition, % at 5.17 µM. HEK293T DAGLB membrane lysate, EnzChek fluorogenic substrate; in the data active = inhibition above about 34%;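 also: 0% = enzyme with vehicle and 100% = wells lacking enzyme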
sPLA2-III inh = human group III sPLA2 inhibitors, primary screen, biochemical, QFRET, BODIPY PC-A2 liposome substrate; QFRET BODIPY PC-A2 liposome hydrolysis, fluorescence; inhibition, % at 12.2 µM; 370,000 compounds, 0.56% hits; AID 743126, 2013;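 active = inhibition above mean plus 3 SD of compounds lying within the high and low control bounds, cut at about 19% in these data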;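 also: 0% = median of test compound wells and 100% = no enzyme DMSO wells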
Target sequence (Q9NZ20 whole entry, looked up): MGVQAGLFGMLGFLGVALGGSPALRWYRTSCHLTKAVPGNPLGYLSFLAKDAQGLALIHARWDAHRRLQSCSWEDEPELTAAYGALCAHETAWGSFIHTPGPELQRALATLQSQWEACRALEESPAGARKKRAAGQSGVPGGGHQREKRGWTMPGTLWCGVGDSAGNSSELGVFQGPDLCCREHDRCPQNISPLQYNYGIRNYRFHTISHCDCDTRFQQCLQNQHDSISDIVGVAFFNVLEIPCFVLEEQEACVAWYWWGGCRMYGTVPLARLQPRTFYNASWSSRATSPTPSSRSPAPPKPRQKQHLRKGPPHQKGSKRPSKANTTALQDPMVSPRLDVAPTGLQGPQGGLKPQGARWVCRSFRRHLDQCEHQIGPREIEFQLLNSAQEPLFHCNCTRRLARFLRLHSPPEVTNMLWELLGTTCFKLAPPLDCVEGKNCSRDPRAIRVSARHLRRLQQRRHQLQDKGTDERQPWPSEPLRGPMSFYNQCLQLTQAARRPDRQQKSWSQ
Tb MetRS inh = T. brucei MetRS inhibitors, primary screen, biochemical, luminescence | purified T. brucei MetRS, ATP depletion, Kinase-Glo luminescence | inhibition, % at 11.9 µM | 360,000 compounds, 0.4% hits | AID 624268, 2012;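 active = inhibition above a per-plate cutoff of the control wells' mean inhibition plus 3 SD, cut at about 5.5% in these data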;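 also: 0% = DMSO wells median and 100% = median of wells with control inhibitor compound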
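Material: parasite MetRS enzyme / Replication: singlicate, one well per compound / Signal: luminescence of leftover ATP / Schedule: 2 h aminoacylation at 25 °C after 15 min preincubation / Medium: HEPES-MgCl2-KCl buffer plus DTT, spermine, BSA, pyrophosphatase / Doses: 11.9 µM single point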
PLC-gamma1 inh = PLC-gamma1 enzyme inhibitors, primary screen, biochemical, fluorescence, purified enzyme; 370,000 compounds, 0.84% hits; fluorogenic substrate; inhibition, % at 12.2 µM; 1-phosphatidylinositol 4,5-bisphosphate phosphodiesterase gamma-1 (Homo sapiens), P19174; in the data active = inhibition above about 9.5%
PLCgamma1 ctr = PLC-gamma1 enzyme inhibitors, counter-screen for PLC-beta3 inhibitor project, biochemical, fluorescence | shares compounds with PLC-gamma1 inh | inhibition, % at 12.3 µM | purified PLC-gamma1, fluorogenic substrate | 3,300 compounds, 3.1% hits; in the data active = inhibition above about 9.5%
PLCbeta3 conf = PLC-beta3 inhibitor confirmation, biochemical, fluorescence, purified enzyme; fluorogenic substrate fluorescence; inhibition, % at 12.3 µM; shares compounds with PLC-gamma1 inh; 3,300 compounds, 1% hits; AID 743261, 2014
An asterisk follows results filed as active; . = not tested or not shown. Most compounds without a hit are left out; they make up all but 1.9% or so of the library. Rule as the data show it, unless noted: active = inhibition above about 11%; inactive = the rest.

SMILES	PLC-beta3 inh	DAGLB inh	sPLA2-III inh	Tb MetRS inh	PLC-gamma1 inh	PLCgamma1 ctr	PLCbeta3 conf
COc1ccc(S(=O)(=O)N2CCCCCC2)cc1C(=O)N(C)CC(=O)Nc1ccccc1Br	-4	-6	9	-1	10*	0	1
Cc1ccc(-n2nnnc2-c2cnc(-c3cccnc3)nc2C(F)(F)F)cc1	10	-2	10	0	10*	-3	-6
CCOC(=O)Nc1cc(=O)c([N+](=O)[O-])c(N)[nH]1	13*	.	1	.	4	-3	3
COc1ccc(F)cc1Cn1nc(C(=O)O)c2ccccc2c1=O	1	-1	6	0	12*	5	2
C[C@H]1CN([C@@H](C)CO)C(=O)c2cc(Br)cnc2O[C@H]1CN(C)C(=O)c1cccnc1	1	-1	8	0	1	.	.
O=C(CCCN1C(=O)c2ccccc2C1=O)Nc1nccs1	2	-3	-1	0	14*	-3	1
Cc1cc(NS(=O)(=O)c2ccc(NC(=O)CSc3nnc(-c4cccnc4)n3-c3ccccc3)cc2)nc(C)n1	-1	.	-2	.	0	.	.
O=C(C1CCC1)N1CCc2cc(S(=O)(=O)N3CCN(c4ccccc4F)CC3)ccc21	2	.	4	.	0	.	.
CCCn1nc(C(=O)NCC(C)(C)N2CCOCC2)c2ccccc2c1=O	9	-1	9	-1	9.7*	-3	-1
COCCN1C(=O)CSCC1(C)C(=O)Nc1c(C)cccc1C (stereo not given)	1	.	9	-1	3	.	.
COc1ccc(S(=O)(=O)N2CCCCCC2)cc1C(=O)N(C)CC(=O)Nc1c(Cl)cccc1Cl	2	2	0	-1	9.7*	-2	3
O=C(NCCc1ccccc1)O[C@H]1CC[C@@]23CCCN2C(=O)CCC[C@H]3C1	1	.	-1	.	-1	.	.
COCC(=O)Nc1cc([N+](=O)[O-])ccc1OC	5	1	17	-1	13*	-3	0
C#CCN(C)CC/C=C1\c2ccccc2CSc2ccccc21	10	-9	0	-1	10*	-1	0
CCC(=O)c1cn(CC(=O)NCc2ccco2)c2ccccc12	2	2	6	-3	10.0*	-1	2
CC(NC(=O)Cn1nc(C(=O)O)c2ccccc2c1=O)c1ccccc1 (stereo not given)	12*	-3	-5	1	11*	-2	1
COC(=O)c1ccc(C=NNC(=O)c2cc(-c3ccc(C)c(C)c3)n[nH]2)cc1	3	.	3	.	5	.	.
COC(=O)c1cn(CC(=O)NCc2ccco2)c2ccccc12	5	-1	4	0	13*	-5	-3
COc1ccc(NC(=O)C2C3CCC(C3)C2C(=O)O)cc1OC (stereo not given)	-5	-3	0	0	18*	-2	-4
C=CCN(C)CC/C=C1\c2ccccc2CSc2ccccc21	-1	11	0	0	-1	.	.
CCCCOC(=O)Nc1ccc(S(=O)(=O)Nc2nccs2)cc1	-3	2	-10	0	0	.	.
OCC1OC(n2cnc3c(=S)nc[nH]c32)CC1O (stereo not given)	0	2	12	0	10*	-3	2
CC(CC(=O)Nc1ccc(Br)cc1F)S(=O)(=O)c1ccc2c(c1)NC(=O)CO2 (stereo not given)	-8	4	-13	1	12*	-6	-3
Cc1ccc(C(=O)N(CC(=O)Nc2ccc(Cl)c(Cl)c2)Cc2ccco2)cc1	-4	-6	0	1	-4	.	.
N#CCC(C(=O)c1cccnc1)c1ccccc1 (stereo not given)	11*	-4	-1	0	1	0	-6
SMILES	PLC-beta3 inh	DAGLB inh	sPLA2-III inh	Tb MetRS inh	PLC-gamma1 inh	PLCgamma1 ctr	PLCbeta3 conf
CC(O)CNCCCOc1ccc(Cl)cc1C(C)(C)C (stereo not given)	1	1	0	0	12*	-4	3
CCC(NC(=O)Cn1c(-c2ccccc2)cc(C(C)=O)c1C)c1ccccc1 (stereo not given)	4	.	-7	.	-1	.	.
CC(C)C[C@H]1CN=C(Nc2ccccc2)N1CCC1CCCCC1	3	4	3	0	2	.	.
Cc1ccc(-n2cc(CN3CCC(O)(c4ccccn4)CC3)c(-c3ccc(F)cc3)n2)cc1	0	-3	3	-1	9.8*	-3	1
COP(=O)(OC)c1ccc(NCc2cc(O)ccc2O)cc1	-3	-1	-1	0	-6	.	.
C[C@@H]1CCCCCCCCC(=O)OCCN1C(=O)OC(C)(C)C	1	-5	11	0	1	.	.
CCC(=O)NC(c1cccs1)c1ccc2cccnc2c1O (stereo not given)	-27	8	15	0	-21	.	.
CCN(C(=O)CCc1cn(CC)c2ccccc12)c1ccc(Oc2cccnc2)cc1	-4	.	-21	.	3	.	.
Cc1cccc(-c2cccc3c4c([nH]c23)[C@@H]2C[C@H](N(C)C(=O)c3ccccc3F)[C@H]([C@H](C)O)CN2CC4)c1	-111	.	-7	.	-91	.	.
CC(=O)Nc1ccc(NC(=O)C2C3CCC(C3)C2C(=O)O)cc1 (stereo not given)	-1	-1	7	0	6	.	.
C=CCn1c(Cc2cccs2)nnc1SCC(=O)Nc1cccc2ccccc12	3	.	-2	.	-2	.	.
COc1ccccc1C(C#N)N1N=C(C)CC1(C)C (stereo not given)	2	0	1	0	-1	.	.
COc1ccc(S(=O)(=O)N2CCCCCC2)cc1C(=O)N(C)CC(=O)Nc1ccccc1Cl	-1	-2	-10	0	-3	.	.
COc1ccc([N+](=O)[O-])cc1NC(=O)c1cn(-c2ccc(C)c(C)c2)c(=O)c2ccccc12	6	-3	9	0	11*	-4	-2
COC(=O)C1=C(C)NC(=S)NC1c1ccc(Br)cc1 (stereo not given)	1	.	9	.	2	.	.
Cc1ccc(-n2cc(CN3CCNC(=O)CC3)c(-c3ccc(F)cc3)n2)cc1	-7	-2	-12	0	5	.	.
CCOC(=O)c1ccc(-c2ccc3oc(-c4ccsc4)cc(=O)c3c2)cc1F	-1	1	14	0	10*	-17	-14
COc1cccc(Nc2cc(N3CCOCC3)c3nonc3c2[N+](=O)[O-])c1	3	0	3	-1	10*	4	-4
